Laboratory results: publication PMC4529374 (Pharmaceutical research, 2015)
Converted amounts (≈) assume the structure as drawn.

Key:
[1] = EFdA/CSIC stability in the film polymer solution; format: physicochemical; settings: 25°C/65% R.H. and 40°C/75% R.H., 4 weeks
How it was run: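 Drug-loaded aqueous PVA (7%, w/w) film-casting solution, about 0.5 ml per vial, was sealed against evaporation and light. EFdA: Zorbax C18, 0.4% phosphoric acid/methanol gradient, 0.8 ml/min, UV 260 nm. CSIC: Gemini C18, acetonitrile-0.075% TFA (40:60), 1.2 ml/min, UV 302 nm.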

[2] = In vitro cytotoxicity, MTT assay; format: cell-based; settings: human, HEC-1A cells
How it was run: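 HEC-1A cells were grown in McCoy's 5A with 10% FBS and penicillin/streptomycin at 37°C, 5% CO2, then seeded at 1×10⁴ cells/well. After 24 h, free drug (5 ng/ml–50 µg/ml) or film at the equivalent dose, or placebo film, was added for 24 h. MTT (5 mg/ml stock) was added in fresh medium for 3 h at 37°C. Formazan was dissolved in DMSO and absorbance read at 595 nm.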

[3] = tested on: HIV-1; settings: read-out: EC50 of CSIC; cited from earlier work
[4] = CSIC solubility in water and solubilizer solutions; format: physicochemical; settings: water
How it was run: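 Excess CSIC was rotated at moderate speed in the solubilizer solutions at ambient temperature for 120 h. The mixture was filtered through a 0.2 µm membrane, and the filtrate was assayed by HPLC. HPLC conditions: Gemini C18 column, isocratic acetonitrile-0.075% (v/v) TFA (40:60) at 1.2 ml/min, UV detection at 302 nm, room temperature, total peak area against a linear least-squares calibration. LOQ was 0.5 µg/ml.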

Compound | loss of drug content in film polymer solution [1] | CC50 at 24 h [2] [µg/mL] | EC50 [3] [nM] | solubility [4] [µg/mL]
NC(=O)c1[nH]c2ccc(Cl)cc2c1S(=O)(=O)c1ccccc1 [CSIC, 5-chloro-3-phenylsulfonylindole-2-carboxamide] | No loss of drug content | 11.4 ± 2.8 (≈ 34.1 µM) | 1.2 | < 0.5
C#C[C@]1(CO)O[C@@H](n2cnc3c(N)nc(F)nc32)C[C@@H]1O [EFdA, 4’-ethynyl-2-fluoro-2’-deoxyadenosine] | No loss of drug content | > 50 | – | –
